The results in this text go back to ChEMBL document CHEMBL4145465, “Design, synthesis and biological evaluation of novel ring-opened cromakalim analogues with relaxant effects on vascular and respiratory smooth muscles and as stimulators of elastin synthesis” (Eur J Med Chem, 2018).

Active and inactive are the calls of the source. No cut-off for these calls is given here.

Series [1] has as its system Trachea. Nature of the series: Tracheorelaxant activity in Wistar rat trachea tonus assessed as reduction in 30 mM KCl-induced contraction after 15 mins. It is filed as functional, tissue-based. The note with it: 0.25 h. In short, it runs like this: (§1)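 Trachea rings (3-4 mm) from female Wistar rats were held in a 10 ml organ bath under the same conditions as the aorta and contracted with 30 mM KCl. Compound in DMSO was added cumulatively. EC50 was derived by non-linear regression; Emax is % relaxation at 100 µM.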

Series [2] concerns Trachea. In words: Tracheorelaxant activity in Wistar rat trachea tonus assessed as reduction in 30 mM KCl-induced contraction at 100 uM after 15 mins relative to control. Type of series: functional. The note with it: 0.25 h. In short, it runs like this: as §1
The next series concerns Trachea/thoracic aorta. In words: Ratio of EC50 for Wistar rat trachea tonus to EC50 for Wistar rat endothelium-denuded thoracic aorta ring. Type of series: functional. The note with it: in the assay text read “endothelium-intact” for “endothelium-denuded”. In short, it runs like this:
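Ratio of trachea EC50 to aorta EC50, both measured against 30 mM KCl contraction in female Wistar rat rings, with cumulative compound addition in DMSO and EC50 from non-linear regression.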

Series [3] relates to Thoracic aorta. In words: Vasorelaxing activity in Wistar rat endothelium-intact thoracic aorta ring assessed as reduction in 30 mM KCl-induced contraction after 15 mins. Conditions: 0.25 h.
For series [4], the system named is Thoracic aorta. Nature of the series: Vasorelaxing activity in Wistar rat endothelium-intact thoracic aorta ring assessed as reduction in 30 mM KCl-induced contraction at 300 uM after 15 mins relative to DMSO. The note with it: 0.25 h.
Series [5] has as its system VSMC. Nature of the series: Induction of elastin synthesis in rat VSMC at 50 uM after 48 hrs by ELISA relative to control. Type of series: functional. An outline of the steps: (§2)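 Rat aortic VSMCs (collagenase/elastase digestion of intima-media, grown in DMEM 20% FBS on gelatin) serum-starved overnight in 1% FBS-DMEM, seeded 25000 cells/well, then exposed 48 h to compound in DMSO (<1% final); DMSO-only negative control, diazoxide reference. Fixed cells immunostained for elastin with HRP secondary, TMB substrate, absorbance 450 nm; 5-7 wells per concentration.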
For orientation: An ELISA detects its analyte on a solid surface through an enzyme-linked reagent.

Series [6] concerns VSMC. Nature of the series: Induction of elastin synthesis in rat VSMC at 20 uM after 48 hrs by ELISA. It is filed as functional, cell-based. An outline of the steps:
as §2

Series [7] has as its system Thoracic aorta. Nature of the series: Vasorelaxing activity in Wistar rat endothelium-denuded thoracic aorta ring assessed as reduction in 30 mM KCl-induced contraction after 15 mins in presence of 1 uM glibenclamide. It is filed as functional, tissue-based. The note with it: 0.25 h, in the assay text read “endothelium-intact” for “endothelium-denuded”. In short, it runs like this: (§3)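 Female Wistar rat aortic rings were contracted with 30 mM KCl while continuously bathed in 1 or 10 µM glibenclamide. Compound in DMSO was added cumulatively up to 300 µM, each step held ≥15 min to a plateau. EC50 was derived by non-linear regression and compared with the EC50 obtained without glibenclamide.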

Series [8] deals with Thoracic aorta. Nature of the series: Vasorelaxing activity in Wistar rat endothelium-denuded thoracic aorta ring assessed as reduction in 30 mM KCl-induced contraction after 15 mins in presence of 10 uM glibenclamide. It is filed as functional, tissue-based. Conditions: 0.25 h, in the assay text read “endothelium-intact” for “endothelium-denuded”. An outline of the steps:
as §3

For series [9], the system named is Thoracic aorta. In words: Vasorelaxing activity in Wistar rat endothelium-denuded thoracic aorta ring assessed as reduction in 80 mM KCl-induced contraction after 15 mins. Type of series: functional, tissue-based. The note with it: 0.25 h, in the assay text read “endothelium-intact” for “endothelium-denuded”. In short, it runs like this:
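Female Wistar rat aortic rings were depolarized with an 80 mM KCl solution (NaCl 43.6 mM). Once the plateau was reached, compound in DMSO was added cumulatively up to 300 µM. EC50 was obtained by non-linear regression of concentration-response curves.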

Series [10] can be described thus: Ionozation constant, pKa of the compound at pH 3 to 12 at 25 degC by UV/VIS spectrophotometric method. It is filed as physicochemical.

A word on the EC50: it is the concentration needed to bring the measured effect to its halfway point. A word on the Emax: it is the maximal effect, on the per cent scale that the assay sets. The term pKa denotes the pH at which an ionisable group is half protonated. Low readings indicate a group that gives up its proton readily, high ones a group that holds its proton tightly.

With `COc1ccc(OC)c(CNC(=O)N(C)S(=O)(=O)c2ccccc2)c1`, the concentration for a half-maximal effect (EC50) with Trachea [1] was 18.5 µM; in the series with Thoracic aorta [3], 21.3 µM. Also, the maximal response (Emax) turned out to be 150% in the series on Trachea [2] and 100% in the series on Thoracic aorta [4]. In addition, the “Ratio EC50” value in the series on Trachea/thoracic aorta came to 0.9.
For the molecule `CCOc1ccc(Cl)cc1C(C)NC(=O)N(C)S(=O)(=O)c1ccccc1` (configuration not stated), the result with VSMC [5] was Active. Further, the outcome in the series with VSMC [6] was inactive. In addition, the concentration giving a half-maximal response (EC50) in the series on Thoracic aorta [3] was 10.5 µM. The Emax in the series with Thoracic aorta [4] amounted to 104%.
Consider `COc1ccc(Br)cc1C(C)NC(=O)N(C)S(=O)(=O)c1ccc(C)cc1` (configuration not stated), for which the 50% effective concentration (EC50) with Trachea [1] amounted to 12.8 µM; with Thoracic aorta [3], 19.1 µM. Also, the maximal response (Emax) was found to be 143% in the series with Trachea [2] and 97.7% with Thoracic aorta [4]. Further, the “Ratio EC50” value in the series with Trachea/thoracic aorta is on record as 0.7.
For `CCOc1ccc(F)cc1C(C)NC(=O)N(C)S(=O)(=O)c1ccc(C)cc1` (racemic), the EC50 in the series on Thoracic aorta [3] is 7.8 µM. Also, in the series on Thoracic aorta [4], the Emax stood at 104%.
With `Cc1ccc(OCc2ccccc2)c(C(C)NC(=O)N(C)S(=O)(=O)c2ccc(Cl)cc2)c1` (racemic), the half-maximal effective concentration (EC50) in the series on Thoracic aorta [3] was 142 µM. For the same molecule, the Emax in the series on Thoracic aorta [4] came out at 76.9%.
The corresponding values for `Cc1ccc(S(=O)(=O)N(C)C(=O)NC(C)c2ccccc2OCc2ccccc2)cc1` (racemic) are 31 µM and 93.2%.
`CCOc1ccc(Br)cc1C(C)NC(=O)N(C)S(=O)(=O)c1ccccc1` (racemic): the values for the EC50 in the series with Trachea [1] and with Thoracic aorta [3] were 8.4 µM and 19.8 µM, respectively. The Emax in the series on Trachea [2] was 137%; in the series with Thoracic aorta [4], 104%. The “Ratio EC50” value in the series with Trachea/thoracic aorta was found to be 0.4.
Turning to `CC(NC(=O)NS(=O)(=O)c1ccc(Cl)cc1)c1cc(Br)ccc1OCc1ccccc1` (racemic), the half-maximal effective concentration (EC50) in the series with Thoracic aorta [7] was 78.4 µM; with Thoracic aorta [8], 54.6 µM; with Thoracic aorta [9] it was 61.6 µM; in the series with Trachea [1], 30.8 µM; in the series on Thoracic aorta [3], 57.5 µM. In addition, the maximal effect (Emax) with Trachea [2] was 161%; in the series with Thoracic aorta [4] it was 95.1%. Further, the “Ratio EC50” value in the series on Trachea/thoracic aorta was found to be 0.5. In the series with VSMC [5], the result was Active. Also, the result with VSMC [6] was inactive. In series [10], this molecule registered a pKa of 5.31.
Turning to `COc1ccc(F)cc1C(C)NC(=O)N(C)S(=O)(=O)c1ccc(C)cc1` (racemic), in the series with Thoracic aorta [3], the EC50 worked out at 11.7 µM. Also, the Emax with Thoracic aorta [4] came to 106%.
In the same order, the values of `COc1ccc(F)cc1C(C)NC(=O)N(C)S(=O)(=O)c1ccccc1` (racemic) are 10 µM and 109%.
The corresponding values for `COc1ccc(F)cc1C(C)NC(=O)N(C)S(=O)(=O)c1ccc(Cl)cc1` (racemic) are 12.6 µM and 101%.
In the case of `COc1ccc(Br)cc1C(C)NC(=O)N(C)S(=O)(=O)c1ccccc1` (racemic), the figures for the EC50 in the series on Trachea [1] and in the series on Thoracic aorta [3] were 8.4 µM and 16.8 µM, respectively. Moreover, the Emax in the series with Trachea [2] worked out at 125%; with Thoracic aorta [4], 98%. For the same molecule, the “Ratio EC50” value in the series with Trachea/thoracic aorta is given as 0.5.
In the case of `Cc1ccc(S(=O)(=O)N(C)C(=O)NC(C)c2cc(C)ccc2OCc2ccccc2)cc1` (racemic), the concentration for a half-maximal effect (EC50) in the series on Thoracic aorta [3] was 181 µM. Besides, the Emax in the series with Thoracic aorta [4] was determined as 82.9%.
Consider `COc1ccc(Br)cc1C(C)NC(=O)N(C)S(=O)(=O)c1ccc(Cl)cc1` (racemic), for which the figures for the half-maximal effective concentration (EC50) in the series on Trachea [1] and in the series on Thoracic aorta [3] were 39.3 µM and 19.1 µM, respectively. Further, the maximal response (Emax) with Trachea [2] came out at 125%; with Thoracic aorta [4] it was 93.6%. The “Ratio EC50” value with Trachea/thoracic aorta is listed as 2.
As for `COc1ccc(Cl)cc1C(C)NC(=O)N(C)S(=O)(=O)c1ccccc1` (racemic), the EC50 was found to be 6.7 µM with Thoracic aorta [7]; 8.6 µM with Thoracic aorta [8]; 5.3 µM in the series on Thoracic aorta [9]; 1.7 µM in the series with Trachea [1]; 7.2 µM in the series on Thoracic aorta [3]. Also, the Emax in the series with Trachea [2] worked out at 154%; with Thoracic aorta [4], 103%. Moreover, the “Ratio EC50” value in the series with Trachea/thoracic aorta is 0.2. Also, the result in the series with VSMC [5] and in the series on VSMC [6] was Active.
Consider `CCOc1ccc(F)cc1C(C)NC(=O)N(C)S(=O)(=O)c1ccc(Cl)cc1` (racemic), for which the EC50 in the series with Thoracic aorta [3] is 24.5 µM. In addition, in the series on Thoracic aorta [4], the Emax amounted to 101%.
In the same order, the values of `CC(NC(=O)N(C)S(=O)(=O)c1ccc(Cl)cc1)c1ccccc1OCc1ccccc1` (racemic) are 38.4 µM and 91.1%.
Take `Cc1ccc(OCc2ccccc2)c(C(C)NC(=O)NS(=O)(=O)c2ccc(Cl)cc2)c1` (racemic): the EC50 was 90.5 µM with Thoracic aorta [7]; 69.3 µM in the series with Thoracic aorta [8]; 60.9 µM with Thoracic aorta [9]; 30.4 µM in the series on Trachea [1]; 65.3 µM in the series on Thoracic aorta [3]. Moreover, the maximum response (Emax) was found to be 172% in the series on Trachea [2] and 126% in the series on Thoracic aorta [4]. Also, the “Ratio EC50” value in the series with Trachea/thoracic aorta stood at 0.5. In addition, the outcome in the series on VSMC [5] and in the series with VSMC [6] was inactive.
As for `CCOc1ccc(F)cc1C(C)NC(=O)N(C)S(=O)(=O)c1ccccc1` (racemic), the EC50 in the series on Thoracic aorta [3] was determined as 11.5 µM. Besides, in the series with Thoracic aorta [4], the Emax was determined as 106%.
In the same order, the values of `CC(NC(=O)N(C)S(=O)(=O)c1ccccc1)c1ccccc1OCc1ccccc1` (racemic) are 21.7 µM and 92.3%.
Consider `CC1(C)Oc2ccc(C#N)cc2[C@H](N2CCCC2=O)[C@H]1O` [(-)-CROMAKALIM], for which the half-maximal effective concentration (EC50) came out at 3.4 µM in the series with Thoracic aorta [7]; 87.2 µM in the series with Thoracic aorta [8]; 191 µM in the series with Thoracic aorta [9]; 124 µM in the series with Trachea [1]; 0.13 µM in the series on Thoracic aorta [3]. Moreover, in the series with Trachea [2], the Emax amounted to 70.1%. In addition, the “Ratio EC50” value in the series with Trachea/thoracic aorta stood at 956.9.
In turn, `CC1=Nc2ccc(Cl)cc2S(=O)(=O)N1` [DIAZOXIDE] had an Activity with VSMC [5] of 92%. The result in the series with VSMC [6] was inactive.
With `COc1ccc(CCN(C)CCCC(C#N)(c2ccc(OC)c(OC)c2)C(C)C)cc1OC` (configuration not stated) [VERAPAMIL], the 50% effective concentration (EC50) is 0.07 µM with Thoracic aorta [7]; 0.07 µM in the series on Thoracic aorta [8]; 0.05 µM in the series on Thoracic aorta [9]; 0.89 µM in the series with Trachea [1]; 0.06 µM in the series with Thoracic aorta [3]. The “Ratio EC50” value in the series on Trachea/thoracic aorta was 28.7.
